Bioassay records: PubChem BioAssay, Sanford-Burnham Center for Chemical Genomics
SENP6 block – blocks the human protease SENP6. Q9GZR1. Recombinant SENP6 catalytic domain, aminoluciferin luminescence. inhibition, % at 10 µM. hit rate 1.8% among 330,000;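 active = inhibition above about 50% at the single tested dose, limit read from the data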;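 also: plate controls were DMSO wells with enzyme for no effect and DMSO wells lacking enzyme for full effect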
UBC13 inh – blocks human UBC13 polyubiquitin chain formation | hit rate 0.47% among 330,000 | P61088 | AID 485273 | TR-FRET | inhibition, % at 20 µM; in the data active = inhibition above about 45%, passing the limit was not always enough
Target sequence (P61088 whole entry, looked up): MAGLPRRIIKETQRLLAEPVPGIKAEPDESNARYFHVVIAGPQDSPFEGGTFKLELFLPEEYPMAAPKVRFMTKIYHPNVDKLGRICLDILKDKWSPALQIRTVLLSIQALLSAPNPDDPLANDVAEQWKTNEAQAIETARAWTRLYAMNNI
SENP7 inh – inhibitors of human SENP7 protease; Q9BQF6; recombinant SENP7, Z-RLRGG-aminoluciferin luminescence, 40 min; inhibition, % at 5 µM; hit rate 1.5% among 330,000; AID 434973;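 active = inhibition above about 50% at the single test dose, limit read from the data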;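 also: plate controls were DMSO with enzyme for no effect and no enzyme buffer wells for full effect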
Target sequence (Q9BQF6 706-1050 limits assumed): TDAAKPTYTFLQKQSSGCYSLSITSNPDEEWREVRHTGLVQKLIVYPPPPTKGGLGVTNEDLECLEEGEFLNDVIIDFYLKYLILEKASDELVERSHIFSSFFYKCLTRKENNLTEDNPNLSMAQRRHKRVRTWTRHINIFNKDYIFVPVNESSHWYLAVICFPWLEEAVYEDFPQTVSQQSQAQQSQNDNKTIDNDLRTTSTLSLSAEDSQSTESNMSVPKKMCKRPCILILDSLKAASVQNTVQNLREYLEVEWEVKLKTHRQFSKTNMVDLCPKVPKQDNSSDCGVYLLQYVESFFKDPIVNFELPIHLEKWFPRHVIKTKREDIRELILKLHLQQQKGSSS
Apaf-1 inh – inhibitors of human Apaf-1 apoptosome; hit rate 0.71% among 330,000; inhibition, % at 20 µM; O14727; reconstituted apoptosome caspase-3 activity, DEVD-Rh110 fluorescence; active = inhibition of at least 40% at 20 µM;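 also: plate controls were DMSO wells for no effect and DEVD-CHO caspase inhibitor wells for full effect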
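Material: cell-free apoptosome with Apaf-1, procaspase-3 and caspase-9; Buffer or medium: Hepes pH 7.5 with detergent and BSA; Reagent: cytochrome c trigger plus (Z-DEVD)2-Rh110 caspase-3 substrate; Times: compound with Apaf-1, dATP, procaspase-3 30 min, then 50 min reaction, room temperature; Technique: Rh110 fluorescence intensity.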
SENP8 block-1 – SENP8 protease inhibition; Q96LD8; purified SENP8, Z-RLRGG-aminoluciferin cleavage, luminescence; inhibition, % at 10 µM; hit rate 1.2% among 330,000; AID 2540; in the data active = inhibition above about 50%
Target sequence (Q96LD8 whole entry, looked up): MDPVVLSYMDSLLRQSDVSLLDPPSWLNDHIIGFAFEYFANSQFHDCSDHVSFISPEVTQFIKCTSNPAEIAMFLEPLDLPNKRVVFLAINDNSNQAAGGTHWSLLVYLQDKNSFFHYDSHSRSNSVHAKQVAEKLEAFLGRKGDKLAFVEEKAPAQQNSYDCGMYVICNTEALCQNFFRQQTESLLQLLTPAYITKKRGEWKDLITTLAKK
SENP8 block-2 – blocks human SENP8 cleavage of Nedd8 substrate. Q96LD8. recombinant SENP8, Nedd8 substrate fluorescence. inhibition, % at 20 µM. hit rate 0.64% among 360,000; in the data active = inhibition mostly above about 40%, no sharp cut-off; inactive = mostly below about 27%
SENP8 conf – confirmation of human SENP8 protease inhibitors; shares compounds with SENP7 inh; Recombinant SENP8, Z-RLRGG-aminoluciferin luminescence, 60 min; inhibition, % at 12.5 µM; hit rate 40% among 6,200;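 active = mean inhibition across replicates above about 50%, limit read from the data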
SENP6 confirm – confirmation of human SENP6 protease inhibitors; AID 488915; inhibition, % at 12.5 µM; recombinant SENP6, Z-RLRGG-aminoluciferin luminescence; shares compounds with SENP7 inh; hit rate 58% among 6,200
SENP7 confirm – human SENP7 inhibition, confirmed. inhibition, % at 12.5 µM. recombinant SENP7, Z-RLRGG-aminoluciferin luminescence, 40 min. shares compounds with SENP7 inh. AID 488917. hit rate 69% among 6,200
Casp3 SENP sel – caspase-3 inhibition (SENP selectivity assay); purified caspase-3, Z-DEVD-aminoluciferin luminescence, 60 min; AID 488918; inhibition, % at 12.5 µM; hit rate 60% among 6,200; shares compounds with SENP7 inh;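 active = mean inhibition above about 50%, limit read from the data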;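 also: plate controls were enzyme with DMSO for no effect and wells without caspase-3 for full effect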
SENP luc ctr – counter-screen for SENP inhibitors: luminescence interference. shares compounds with SENP7 inh. Pre-incubated SENP8/Z-RLRGG-aminoluciferin, luciferase luminescence interference. inhibition, % at 12.5 µM. hit rate 39% among 6,200;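 active = mean inhibition above about 50% when retested at one dose, limit read from the data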;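 also: plate controls were DMSO wells with completed reaction for no effect and substrate without enzyme for full effect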
Apaf-1 inh conf2 – confirmation of Apaf-1 inhibitors; shares compounds with Apaf-1 inh; reconstituted apoptosome, caspase-3 DEVD-Rh110 fluorescence; inhibition, % at 20 µM; hit rate 25% among 1,800; AID 504614;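 active = mean inhibition of at least 40% at 20 µM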;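 also: plate controls were DMSO wells for no effect and DEVD-CHO caspase inhibitor control wells for full effect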
Rh110 interf inh – counter-screen for Apaf-1 inhibitors: fluorescence interference; shares compounds with Apaf-1 inh; Rh110 fluorescence interference, quenched caspase reaction; activation (fluorescence interference), % at 20 µM; 1,800 tested, under 10 active; AID 504615;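 active = signal rise of 40% or more at 20 µM, treated as a fluorescence artifact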
Fluor interf inh – Apaf-1 inhibitor counter-screen fluorescence artifact | shares compounds with Apaf-1 inh | fluorescence interference counterscreen, Apaf-1 assay format | IC50, µM | 460 tested, under 10 active; call rule not given here
Starred values were filed as active, the others as inactive; i = inactive; ? = inconclusive; nt = not tested or not shown. An excerpt weighted towards active compounds, which were near 3.1% of everything screened.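 The calls were made as follows, unless noted: active = mean inhibition above about 50% in the one-dose retest (limit read from the data); inactive = the rest.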

SMILES | SENP6 block | UBC13 inh | SENP7 inh | Apaf-1 inh | SENP8 block-1 | SENP8 block-2 | SENP8 conf | SENP6 confirm | SENP7 confirm | Casp3 SENP sel | SENP luc ctr | Apaf-1 inh conf2 | Rh110 interf inh | others
O=C(/C=C/c1ccc(O)cc1)c1ccc(NC2=C(N3CCCCC3)C(=O)c3ccccc3C2=O)cc1 | 76* | -65 | 48 | 76* | 67* | 25 | 64* | 85* | 77* | 95* | 84* | 95* | 0 | Fluor interf inh=>100
Cc1cccc(NC(=O)CC2Nc3cccc4cccc(c34)NC2=O)c1 (stereo not drawn) | 83* | 6 | 67* | 71* | 76* | -40 | 12 | 9 | -1 | 1 | 1 | 17 | 12
CC(NC(=O)C1CCCN1C(=O)c1cccs1)c1ccc(Cl)cc1Cl (stereo not drawn) | nt | nt | nt | nt | nt | 4 | nt | nt | nt | nt | nt | nt | nt
O=C(N/N=C/c1ccc(N2CCOCC2)s1)c1ccc(O)cc1 | nt | nt | nt | nt | nt | i | nt | nt | nt | nt | nt | nt | nt
COc1cc(Cn2c(N)c(C#N)c3nc4ccccc4nc32)cc(OC)c1 | 88* | 22 | 8 | 58* | 23 | -295 | 5 | 8 | 12 | 5 | 7 | 18 | 4
Cc1ccc(NC(=O)Cc2noc3ccccc23)cc1 | 51* | 1 | 44 | -8 | 24 | 3 | 47 | 47 | 74* | 61* | 17 | nt | nt
CCOC(=O)COc1cc(-n2c(=S)[nH]c3ccccc3c2=O)c(Cl)cc1Cl | -9 | ? | -5 | 6 | -5 | -6 | nt | nt | nt | nt | nt | nt | nt
Cc1ccc(SC2=C(Sc3ccc(C)cc3)C(=O)c3ccccc3C2=O)cc1 | 62* | -29 | 12 | 64* | 40 | -93 | 10 | 11 | 16 | 11 | 5 | 32 | 7
Cc1oc2c(c1C(=O)O)C(=O)c1ccccc1C2=O | 63* | -56 | 18 | 79* | 30 | 45* | 12 | 52* | 30 | 51* | 18 | 69* | -1 | Fluor interf inh=>100
O=C1C(Nc2ccccc2)=C(N2CCCCC2)C(=O)c2ccccc21 | 86* | -45 | 61* | 93* | 59* | 83* | 63* | 79* | 58* | 95* | 6 | 90* | -4 | Fluor interf inh=>100
O=c1[nH]cnc2c1ncn2C1OC(CO)CC1F (stereo not drawn) | nt | nt | nt | nt | nt | 7 | nt | nt | nt | nt | nt | nt | nt
O=c1ccc(-c2ccc([N+](=O)[O-])cc2)nn1-c1ccccc1 | -12 | -11 | 1 | -6 | 3 | 11 | nt | nt | nt | nt | nt | nt | nt
O=C(COC(=O)c1cccc(S(=O)(=O)N2CCc3ccccc3C2)c1)NCc1ccco1 | 1 | -7 | 9 | 9 | 7 | 28 | nt | nt | nt | nt | nt | nt | nt
Cc1[nH]c2ccccc2c1C(=O)C(=O)Nc1ccc2c(c1)OCCO2 | 1 | -3 | 7 | 8 | -3 | 25 | nt | nt | nt | nt | nt | nt | nt
CN(CCO)c1nc(N)c2c(N)nc3c(c2c1C#N)CC(=O)N3Cc1cccs1 | 74* | -14 | 32 | 77* | -3 | -386 | -23 | -15 | -11 | -11 | -6 | 15 | 4
Cc1cc(C(=O)N/N=C2\CC(=O)c3ccccc32)c(C)n1-c1ccc(F)cc1 | 73* | -14 | 21 | 69* | 40 | 79* | 27 | 50 | 40 | 51* | 12 | 22 | -2
CCCCC[C@H](C)N1C[C@@H](COCc2ccccc2)Oc2cc(N3CCC[C@@H]3COC)ccc2S1(=O)=O | nt | nt | nt | nt | nt | 4 | nt | nt | nt | nt | nt | nt | nt
CCCCN(CC)c1nc(N)c2c(N)nc(OCC)cc2c1C#N | 67* | -13 | 24 | 98* | 66* | -276 | -3 | 13 | 2 | -6 | -5 | 16 | 11
CC1CCCN(S(=O)(=O)c2cccc(C(=O)NCCCN3CCCC3=O)c2)C1 (stereo not drawn) | nt | nt | nt | nt | nt | 19 | nt | nt | nt | nt | nt | nt | nt
CC(=O)c1ccc(NC(=O)CC2Nc3cccc4cccc(c34)NC2=O)cc1 (stereo not drawn) | 89* | -29 | 56* | 89* | 50* | -9 | 8 | 7 | -6 | -6 | -13 | 16 | 3
Cc1ccc(-n2nc3ccc(N)cc3n2)c(C)c1 | 78* | -1 | 43 | 68* | 65* | -313 | 4 | 20 | 29 | 12 | 12 | 32 | 14
CCCCNC(=O)C(NC(=O)c1cccs1)C(=O)c1ccccc1 (stereo not drawn) | nt | nt | nt | nt | nt | 19 | nt | nt | nt | nt | nt | nt | nt
CCNC(=O)Oc1ccc[nH]c1=O | 51* | -38 | 14 | 42* | 13 | 16 | -3 | 0 | -6 | 4 | 3 | 3 | 1
CC(=O)Nc1ccc(NC2=C/C(=N/S(=O)(=O)c3cccs3)c3ccccc3C2=O)cc1 | 93* | -79 | 54* | 90* | 79* | 69* | 90* | 96* | 85* | 51* | 2 | 94* | -5 | Fluor interf inh=>100
Cc1ccc(NC2=C(N3CCCCC3)C(=O)c3ccccc3C2=O)cc1 | 66* | -44 | -21 | 81* | 52* | 82* | 8 | 90* | 74* | 95* | 10 | 95* | 3 | Fluor interf inh=>100
CC(C)Oc1ccc(F)cc1-c1cc(C(=O)Nc2ccc(C(C)(C)C)cc2)[nH]n1 | nt | nt | nt | nt | nt | 7 | nt | nt | nt | nt | nt | nt | nt
CCOC(=O)C1(CCCc2ccccc2)CCN(C(=O)c2n[nH]c(CC)c2C)CC1 | nt | nt | nt | nt | nt | 8 | nt | nt | nt | nt | nt | nt | nt
COc1cc2cc(NC(C)=O)cc(NCc3ccccc3)c2cc1OC | 75* | -30 | 47 | 88* | 70* | -313 | 10 | 31 | 13 | 6 | -7 | 40 | 0 | Fluor interf inh=>100
COc1ccc2c(c1)CC/C(=C\Nc1ccc3c(c1)OCO3)C2=O | 61* | -28 | 54* | 78* | 61* | -104 | 3 | 60* | 49 | 10 | 14 | 47* | 4 | Fluor interf inh=>100
CCCCN(C)c1c(C)nc2ccc(C(=O)N(C)CCN(C)C)cn12 | nt | nt | nt | nt | nt | -2 | nt | nt | nt | nt | nt | nt | nt
